In ChEMBL document CHEMBL1649288, “Fmt bypass in Pseudomonas aeruginosa causes induction of MexXY efflux pump expression” (2009):
≈ marks a conversion by molar mass, not a printed value.

Tests used:
Type in all cases: functional
Pseudomonas aeruginosa [1] = assay: Antibacterial activity against wild type Pseudomonas aeruginosa PAO1 NB52019 by broth microdilution method
How it was run: (§1)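 Broth microdilution following standard CLSI guidelines. P. aeruginosa strains were routinely cultured at 37°C in Mueller-Hinton or Luria broth. Where plasmids required selection, media carried gentamicin or tetracycline (100 μg/ml) or carbenicillin (100 μg/ml).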

Pseudomonas aeruginosa [2] = assay: Antibacterial activity against Pseudomonas aeruginosa PAO1 CDS22 harboring pRC5 by broth microdilution method; how it was run: as §1
Pseudomonas aeruginosa [3] = assay: Induction of mexZ (PA2020) gene expression in wild type Pseudomonas aeruginosa PAO1 NB52019 at 12 ug/ml relative to control
How it was run: (§2)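 Duplicate P. aeruginosa NB52019 cultures were diluted 1:100 from overnight into 30 ml Luria broth with or without 12 μg/ml drug, shaken at 180 rpm at 37°C to OD600 0.8, and harvested at 15,000 × g for 10 min. Total RNA was purified with a 40-min on-column DNase I step for transcriptional profiling, and treated cultures were compared with untreated ones.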

Pseudomonas aeruginosa [4] = assay: Induction of mexX (PA2019) gene expression in wild type Pseudomonas aeruginosa PAO1 NB52019 at 12 ug/ml relative to control; how it was run: as §2
Pseudomonas aeruginosa [5] = assay: Antibacterial activity against Pseudomonas aeruginosa PAO1 NB52021 expressing mexB by broth microdilution method
How it was run: (§3)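 Broth microdilution MICs run per standard CLSI guidelines; P. aeruginosa strains routinely grown at 37°C in Mueller-Hinton or Luria medium.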

Pseudomonas aeruginosa [6] = assay: Antibacterial activity against Pseudomonas aeruginosa PAO1 CDR1 expressing fmt::aacC1 by broth microdilution method; how it was run: as §3
Pseudomonas aeruginosa [7] = assay: Induction of oprM (PA0427) gene expression in wild type Pseudomonas aeruginosa PAO1 NB52019 at 12 ug/ml relative to control; how it was run: as §2
Pseudomonas aeruginosa [8] = assay: Antibacterial activity against Pseudomonas aeruginosa PAO1 NB52020 expressing mexAB-oprM by broth microdilution method; how it was run: as §1
Pseudomonas aeruginosa [9] = assay: Antibacterial activity against Pseudomonas aeruginosa PAO1 CDS28 expressing 16-bp deleted fmt at position 833 by broth microdilution method; how it was run: as §3
Pseudomonas aeruginosa [10] = assay: Antibacterial activity against Pseudomonas aeruginosa PAO1 NB52023 expressing mexB and mexX by broth microdilution method; how it was run: as §3
Pseudomonas aeruginosa [11] = assay: Antibacterial activity against Pseudomonas aeruginosa PAO1 CDS13 expressing mexAB-oprM fmt C127T, R43C mutant by broth microdilution method; how it was run: as §1
Pseudomonas aeruginosa [12] = assay: Antibacterial activity against Pseudomonas aeruginosa PAO1 CDS30 harboring pRC5 by broth microdilution method; how it was run: as §1
Pseudomonas aeruginosa [13] = assay: Antibacterial activity against Pseudomonas aeruginosa PAO1 CDS28 harboring pSW1 by broth microdilution method; how it was run: as §1
Pseudomonas aeruginosa [14] = assay: Antibacterial activity against Pseudomonas aeruginosa PAO1 CDS22 expressing mexAB-oprM folD A424C, T142P mutant by broth microdilution method; how it was run: as §1
Pseudomonas aeruginosa [15] = assay: Antibacterial activity against Pseudomonas aeruginosa PAO1 CDS13 harboring pSW1 by broth microdilution method; how it was run: as §1
Pseudomonas aeruginosa [16] = assay: Induction of […] (PA5471) gene expression in wild type Pseudomonas aeruginosa PAO1 NB52019 at 12 ug/ml relative to control; how it was run: as §2
Pseudomonas aeruginosa [17] = assay: Antibacterial activity against Pseudomonas aeruginosa PAO1 NB52022 expressing mexX by broth microdilution method; how it was run: as §1
Pseudomonas aeruginosa [18] = assay: Antibacterial activity against Pseudomonas aeruginosa PAO1 CDS30 expressing folD G493T, V165R mutant by broth microdilution method; how it was run: as §1
Pseudomonas aeruginosa [19] = assay: Antibacterial activity against Pseudomonas aeruginosa PAO1 CDS6 expressing nfxB A115C, T39P mutant by broth microdilution method; how it was run: as §1
Pseudomonas aeruginosa [20] = assay: Antibacterial activity against Pseudomonas aeruginosa PAO1 CDS1 expressing 14-bp deleted nfxB at base 92 by broth microdilution method; how it was run: as §3
Pseudomonas aeruginosa [21] = assay: Antibacterial activity against Pseudomonas aeruginosa PAO1 CDR2 expressing mexAB-oprM and fmt::aacC1 by broth microdilution method; how it was run: as §3
Pseudomonas aeruginosa [22] = assay: Induction of mexY (PA2018) gene expression in wild type Pseudomonas aeruginosa PAO1 NB52019 at 12 ug/ml relative to control; how it was run: as §2

For `CCCC[C@H](CN(O)C=O)C(=O)N1CCC[C@H]1C(=O)Nc1ccc(F)c[n+]1[O-]`, the MIC (Pseudomonas aeruginosa [1]) was 128 µg/mL (≈ 323 µM), the MIC (Pseudomonas aeruginosa [2]) was 4 µg/mL (≈ 10.1 µM) and the “fold change (FC)” value (Pseudomonas aeruginosa [3]) was 4.8. For the same compound, the “fold change (FC)” value (Pseudomonas aeruginosa [4]) was 11.3, the MIC (Pseudomonas aeruginosa [5]) was 64 µg/mL (≈ 161 µM) and the MIC (Pseudomonas aeruginosa [6]) was > 1020 µg/mL. The “fold change (FC)” value (Pseudomonas aeruginosa [7]) was 0.78, the MIC (Pseudomonas aeruginosa [8]) was 4 µg/mL (≈ 10.1 µM) and the MIC (Pseudomonas aeruginosa [9]) was > 1020 µg/mL. The MIC (Pseudomonas aeruginosa [10]) was 8 µg/mL (≈ 20.2 µM), the MIC (Pseudomonas aeruginosa [11]) was > 128 µg/mL and the MIC (Pseudomonas aeruginosa [12]) was 128 µg/mL (≈ 323 µM). The MIC (Pseudomonas aeruginosa [13]) was 128 µg/mL (≈ 323 µM), the MIC (Pseudomonas aeruginosa [14]) was > 128 µg/mL and the MIC (Pseudomonas aeruginosa [15]) was 4 µg/mL (≈ 10.1 µM). The “fold change (FC)” value (Pseudomonas aeruginosa [16]) was 3.1, the MIC (Pseudomonas aeruginosa [17]) was 128 µg/mL (≈ 323 µM) and the MIC (Pseudomonas aeruginosa [18]) was > 1020 µg/mL. For the same compound, the MIC (Pseudomonas aeruginosa [19]) was > 128 µg/mL, the MIC (Pseudomonas aeruginosa [20]) was > 128 µg/mL and the MIC (Pseudomonas aeruginosa [21]) was > 1020 µg/mL. For the same compound, the “fold change (FC)” value (Pseudomonas aeruginosa [22]) was 11.7.
